Assay results published in ChEMBL document CHEMBL3779805, “Orally bioavailable pyridine and pyrimidine-based Factor XIa inhibitors: Discovery of the methyl N-phenyl carbamate P2 prime group” (Bioorg Med Chem, 2016).
pKi: −log10 of the molar value.

Legend:
Canis familiaris [1] = experiment: Volume of distribution at steady state in beagle dog plasma at 0.27 mg/kg, iv and 0.43 mg/kg, po by LC-MS/MS method; assay type: ADME, organism-based, Canis lupus familiaris; settings: in vivo
In short: (§1)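 Dogs dosed iv and po in N-in-1 (cassette) format. The same vehicle was used for both routes: 70% water, 10% ethanol, 10% dimethylacetamide, 10% polypropylene glycol.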

Coagulation factor XI = Coagulation factor XI (Homo sapiens, UniProt P03951)
[2] = Oral bioavailability in beagle dog plasma at 0.43 mg/kg by LC-MS/MS method; assay type: ADME, organism-based, Canis lupus familiaris; in short: as §1
Canis familiaris [3] = experiment: Clearance in beagle dog plasma at 0.27 mg/kg, iv and 0.43 mg/kg, po administered in cassette format by LC-MS/MS method; assay type: ADME, organism-based, Canis lupus familiaris; settings: in vivo; in short: as §1
Canis familiaris [4] = experiment: Half life in beagle dog plasma at 0.27 mg/kg, iv and 0.43 mg/kg, po by LC-MS/MS method; assay type: ADME, organism-based, Canis lupus familiaris; settings: in vivo; in short: as §1
[5] = Inhibition of human […] chymotrypsin assessed as reduction in release of p-nitroaniline after 10 to 120 mins by Michaelis-Menten equation analysis
Plasma = experiment: Anticoagulant activity in human plasma assessed as concentration required for 50% increase in activated partial thromboplastin time by automated coagulation analyzer; assay type: functional
In short: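 aPTT clotting assay in pooled normal human plasma on an automated coagulation analyzer with commercial reagents. EC1.5x is the inhibitor plasma concentration giving a 50% increase in clotting time over the no-inhibitor control.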

[6] = AUC in beagle dog plasma at 0.2 mg/kg, iv and 0.2 mg/kg, po by LC-MS/MS method; assay type: ADME, organism-based, Canis lupus familiaris; in short: as §1
[7] = Oral bioavailability in beagle dog plasma at 0.2 mg/kg by LC-MS/MS method; assay type: ADME, organism-based, Canis lupus familiaris; in short: as §1
Canis familiaris [8] = experiment: (§2) Clearance in beagle dog plasma at 0.2 mg/kg, iv and 0.2 mg/kg, po administered in cassette format by LC-MS/MS method; assay type: ADME, organism-based, Canis lupus familiaris; settings: in vivo; in short: as §1
Plasminogen = Plasminogen (Homo sapiens, UniProt P00747); experiment: Inhibition of human plasmin assessed as reduction in release of p-nitroaniline after 10 to 120 mins by Michaelis-Menten equation analysis
In short: (§3)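 Purified human enzymes with commercial synthetic peptide substrates. IC50 from 4–11 inhibitor concentrations, run in duplicate at a fixed substrate concentration (standard error <20%). Ki = IC50/(1+S/Km), assuming competitive inhibition.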

[9] = molecular target: Urokinase-type plasminogen activator (Homo sapiens, UniProt P00749); experiment: Inhibition of human urokinase assessed as reduction in release of p-nitroaniline after 10 to 120 mins by Michaelis-Menten equation analysis; in short: as §3
[10] = molecular target: Vitamin K-dependent protein C (Homo sapiens, UniProt P04070); experiment: Inhibition of human activated protein C assessed as reduction in release of p-nitroaniline after 10 to 120 mins by Michaelis-Menten equation analysis; in short: as §3
Plasma kallikrein = Plasma kallikrein (Homo sapiens, UniProt P03952); experiment: Inhibition of human plasma kallikrein assessed as reduction in release of p-nitroaniline after 10 to 120 mins by Michaelis-Menten equation analysis; assay type: cell-free; in short: as §3
Prothrombin = Prothrombin (Homo sapiens, UniProt P00734); experiment: Inhibition of human coagulation thrombin assessed as reduction in release of p-nitroaniline after 10 to 120 mins by Michaelis-Menten equation analysis; in short: as §3
Trypsin = Trypsin (Homo sapiens, UniProt P07477+P07478+P35030); experiment: Inhibition of human coagulation trypsin assessed as reduction in release of p-nitroaniline after 10 to 120 mins by Michaelis-Menten equation analysis; assay type: protein assay; in short: as §3
Coagulation factor IX = Coagulation factor IX (Homo sapiens, UniProt P00740); experiment: Inhibition of human coagulation factor 9a assessed as reduction in release of p-nitroaniline after 10 to 120 mins by Michaelis-Menten equation analysis; in short: as §3
Coagulation factor X = Coagulation factor X (Homo sapiens, UniProt P00742); experiment: Inhibition of human coagulation factor 10a assessed as reduction in release of p-nitroaniline after 10 to 120 mins by Michaelis-Menten equation analysis; in short: as §3
Coagulation factor VII = molecular target: T1, Coagulation factor VII (Homo sapiens, UniProt P08709); experiment: Inhibition of human coagulation factor 7a assessed as reduction in release of p-nitroaniline after 10 to 120 mins by Michaelis-Menten equation analysis; in short: as §3
T1 sequence (P08709 whole entry): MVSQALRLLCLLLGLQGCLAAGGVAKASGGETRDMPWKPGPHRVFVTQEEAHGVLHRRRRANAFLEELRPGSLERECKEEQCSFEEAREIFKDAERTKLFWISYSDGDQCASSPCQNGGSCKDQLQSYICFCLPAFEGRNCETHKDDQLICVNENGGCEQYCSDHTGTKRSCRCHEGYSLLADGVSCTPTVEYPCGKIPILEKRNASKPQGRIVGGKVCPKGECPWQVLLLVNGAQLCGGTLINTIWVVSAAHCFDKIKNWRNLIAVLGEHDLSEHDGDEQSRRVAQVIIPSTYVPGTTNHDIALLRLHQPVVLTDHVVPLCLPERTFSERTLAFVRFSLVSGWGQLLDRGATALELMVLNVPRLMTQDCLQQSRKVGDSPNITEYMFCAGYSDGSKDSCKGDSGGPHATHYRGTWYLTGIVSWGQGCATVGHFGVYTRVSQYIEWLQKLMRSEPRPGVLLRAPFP

[11] = molecular target: Tissue-type plasminogen activator (Homo sapiens, UniProt P00750); experiment: Inhibition of human TPA assessed as reduction in release of p-nitroaniline after 10 to 120 mins by Michaelis-Menten equation analysis; in short: as §3
[12] = (§4) Volume of distribution at steady state in beagle dog plasma at 0.2 mg/kg, iv and 0.2 mg/kg, po by LC-MS/MS method; assay type: ADME, organism-based, Canis lupus familiaris; settings: beagle, plasma, read-out: Vdss; in short: as §1
[13] = as §2; assay type: ADME, organism-based, Canis lupus familiaris; settings: beagle, plasma; in short: as §1
[14] = (§5) Half life in beagle dog plasma at 0.2 mg/kg, iv and 0.2 mg/kg, po by LC-MS/MS method; assay type: ADME, organism-based, Canis lupus familiaris; settings: beagle, plasma; in short: as §1
Canis familiaris [15] = experiment: as §4; assay type: ADME, organism-based, Canis lupus familiaris; settings: in vivo; in short: as §1
Canis familiaris [16] = experiment: as §5; assay type: ADME, organism-based, Canis lupus familiaris; settings: in vivo; in short: as §1

Chain of Coagulation factor XI (P03951 19-387 limits assumed): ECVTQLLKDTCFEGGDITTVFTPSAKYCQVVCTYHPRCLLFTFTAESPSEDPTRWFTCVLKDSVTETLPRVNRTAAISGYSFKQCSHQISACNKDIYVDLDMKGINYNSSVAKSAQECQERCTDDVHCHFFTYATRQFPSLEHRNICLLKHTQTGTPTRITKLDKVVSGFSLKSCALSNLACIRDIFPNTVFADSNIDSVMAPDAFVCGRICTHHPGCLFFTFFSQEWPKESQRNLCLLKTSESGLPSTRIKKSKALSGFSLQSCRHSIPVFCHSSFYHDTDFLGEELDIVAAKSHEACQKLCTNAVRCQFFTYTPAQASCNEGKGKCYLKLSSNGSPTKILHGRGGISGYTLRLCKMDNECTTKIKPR
Chain of Coagulation factor XI (P03951 388-625 limits assumed): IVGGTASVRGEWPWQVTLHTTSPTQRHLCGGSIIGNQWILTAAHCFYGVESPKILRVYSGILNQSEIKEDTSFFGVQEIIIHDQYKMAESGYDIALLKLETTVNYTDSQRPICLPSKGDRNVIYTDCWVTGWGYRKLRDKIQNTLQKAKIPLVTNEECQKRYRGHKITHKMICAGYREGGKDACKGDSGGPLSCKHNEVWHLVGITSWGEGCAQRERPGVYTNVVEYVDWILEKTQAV
Chain of Vitamin K-dependent protein C (P04070 43-197 limits assumed): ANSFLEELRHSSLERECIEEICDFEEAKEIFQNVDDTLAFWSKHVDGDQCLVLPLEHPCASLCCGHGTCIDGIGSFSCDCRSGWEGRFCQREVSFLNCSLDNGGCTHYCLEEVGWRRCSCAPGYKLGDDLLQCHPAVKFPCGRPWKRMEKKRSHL
Chain of Vitamin K-dependent protein C (P04070 212-461 limits assumed): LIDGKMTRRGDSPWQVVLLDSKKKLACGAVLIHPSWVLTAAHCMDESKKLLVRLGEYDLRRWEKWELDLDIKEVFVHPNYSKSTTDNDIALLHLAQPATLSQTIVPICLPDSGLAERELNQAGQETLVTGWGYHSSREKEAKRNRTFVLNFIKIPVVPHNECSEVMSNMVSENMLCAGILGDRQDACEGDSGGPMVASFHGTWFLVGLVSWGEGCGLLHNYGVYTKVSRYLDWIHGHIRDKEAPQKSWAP
Chain of Coagulation factor X (P00742 41-179 limits assumed): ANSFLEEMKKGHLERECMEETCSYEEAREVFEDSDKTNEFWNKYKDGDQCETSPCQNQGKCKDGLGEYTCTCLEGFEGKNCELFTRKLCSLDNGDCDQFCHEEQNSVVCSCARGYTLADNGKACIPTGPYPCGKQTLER
Chain of Coagulation factor X (P00742 235-488 limits assumed): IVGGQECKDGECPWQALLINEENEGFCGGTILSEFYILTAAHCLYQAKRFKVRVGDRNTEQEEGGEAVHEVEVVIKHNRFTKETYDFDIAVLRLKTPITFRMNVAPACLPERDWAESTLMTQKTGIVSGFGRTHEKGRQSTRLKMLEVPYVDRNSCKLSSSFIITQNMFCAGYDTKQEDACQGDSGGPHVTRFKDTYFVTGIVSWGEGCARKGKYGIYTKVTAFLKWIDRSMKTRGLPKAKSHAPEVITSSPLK
Chain of Plasminogen (P00747 97-580 limits assumed): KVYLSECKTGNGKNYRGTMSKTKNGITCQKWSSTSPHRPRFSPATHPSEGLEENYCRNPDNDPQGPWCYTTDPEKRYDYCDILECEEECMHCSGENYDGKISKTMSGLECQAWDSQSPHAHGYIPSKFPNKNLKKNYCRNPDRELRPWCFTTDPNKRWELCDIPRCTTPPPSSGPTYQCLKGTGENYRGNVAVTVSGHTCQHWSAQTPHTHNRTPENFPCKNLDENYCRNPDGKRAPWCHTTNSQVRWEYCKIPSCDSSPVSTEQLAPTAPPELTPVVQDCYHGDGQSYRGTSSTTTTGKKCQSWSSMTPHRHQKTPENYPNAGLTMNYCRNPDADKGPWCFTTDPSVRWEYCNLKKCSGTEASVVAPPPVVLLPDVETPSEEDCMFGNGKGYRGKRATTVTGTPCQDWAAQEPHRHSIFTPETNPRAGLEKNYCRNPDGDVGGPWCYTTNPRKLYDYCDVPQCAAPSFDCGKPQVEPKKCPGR
Chain of Plasminogen (P00747 581-810 limits assumed): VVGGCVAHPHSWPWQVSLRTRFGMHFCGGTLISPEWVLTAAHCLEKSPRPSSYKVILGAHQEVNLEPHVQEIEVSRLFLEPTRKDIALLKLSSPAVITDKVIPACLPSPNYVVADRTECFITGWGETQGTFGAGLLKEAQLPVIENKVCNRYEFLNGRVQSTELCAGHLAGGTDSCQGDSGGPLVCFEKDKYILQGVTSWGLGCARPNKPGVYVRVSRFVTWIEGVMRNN
Chain of Plasma kallikrein (P03952 20-390 limits assumed): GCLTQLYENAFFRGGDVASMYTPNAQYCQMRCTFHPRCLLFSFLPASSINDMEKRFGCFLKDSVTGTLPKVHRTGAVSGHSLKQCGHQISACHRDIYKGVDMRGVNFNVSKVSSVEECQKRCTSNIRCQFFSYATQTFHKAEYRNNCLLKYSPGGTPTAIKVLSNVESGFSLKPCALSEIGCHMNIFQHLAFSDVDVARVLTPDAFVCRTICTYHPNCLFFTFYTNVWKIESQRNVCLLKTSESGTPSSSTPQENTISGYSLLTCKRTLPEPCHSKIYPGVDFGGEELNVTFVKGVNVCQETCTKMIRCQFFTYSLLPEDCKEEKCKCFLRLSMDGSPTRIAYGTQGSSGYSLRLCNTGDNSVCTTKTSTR
Chain of Plasma kallikrein (P03952 391-638 limits assumed): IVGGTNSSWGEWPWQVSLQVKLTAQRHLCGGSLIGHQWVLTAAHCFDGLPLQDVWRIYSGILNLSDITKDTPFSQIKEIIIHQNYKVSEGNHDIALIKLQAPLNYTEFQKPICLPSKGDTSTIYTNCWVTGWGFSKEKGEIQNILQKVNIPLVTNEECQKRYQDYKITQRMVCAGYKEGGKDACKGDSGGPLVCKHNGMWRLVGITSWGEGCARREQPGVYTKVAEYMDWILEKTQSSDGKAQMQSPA
Chain of Tissue-type plasminogen activator (P00750 whole entry): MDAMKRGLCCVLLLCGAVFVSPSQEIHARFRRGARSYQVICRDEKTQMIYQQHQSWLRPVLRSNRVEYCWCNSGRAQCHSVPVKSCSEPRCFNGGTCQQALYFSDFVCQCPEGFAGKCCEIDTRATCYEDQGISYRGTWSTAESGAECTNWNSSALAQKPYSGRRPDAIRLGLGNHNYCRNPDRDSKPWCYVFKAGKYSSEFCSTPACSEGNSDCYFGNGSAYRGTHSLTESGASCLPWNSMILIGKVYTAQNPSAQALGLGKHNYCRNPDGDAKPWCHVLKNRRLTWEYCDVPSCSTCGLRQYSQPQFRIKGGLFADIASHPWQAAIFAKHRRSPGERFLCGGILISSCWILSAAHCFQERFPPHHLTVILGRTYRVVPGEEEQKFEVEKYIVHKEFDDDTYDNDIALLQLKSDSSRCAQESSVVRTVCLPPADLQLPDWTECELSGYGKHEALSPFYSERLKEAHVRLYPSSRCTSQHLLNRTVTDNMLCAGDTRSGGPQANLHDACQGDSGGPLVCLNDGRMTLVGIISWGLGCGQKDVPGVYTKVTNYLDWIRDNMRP
Chain of Coagulation factor IX (P00740 47-191 limits assumed): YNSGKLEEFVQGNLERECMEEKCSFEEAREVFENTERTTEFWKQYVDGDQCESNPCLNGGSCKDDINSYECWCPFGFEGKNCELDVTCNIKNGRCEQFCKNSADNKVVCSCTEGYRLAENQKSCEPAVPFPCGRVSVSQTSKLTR
Chain of Coagulation factor IX (P00740 227-461 limits assumed): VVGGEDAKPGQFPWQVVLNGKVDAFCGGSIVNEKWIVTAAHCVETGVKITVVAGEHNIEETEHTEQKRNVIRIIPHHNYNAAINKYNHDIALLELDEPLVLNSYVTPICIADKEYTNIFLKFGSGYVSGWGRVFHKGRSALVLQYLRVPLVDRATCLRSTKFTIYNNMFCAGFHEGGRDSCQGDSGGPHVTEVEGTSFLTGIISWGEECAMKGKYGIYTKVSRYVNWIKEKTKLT

SMILES	pKi (Coagulation factor XI)	EC1.5 (Plasma) [µM]	also measured
NC[C@H]1CC[C@H](C(=O)N[C@@H](Cc2ccccc2)c2cc(-c3ccc4c(N)n[nH]c4c3)ccn2)CC1	8.14	0.5	Vdss (Canis familiaris [1]): 3.4 L/kg; bioavailability [2]: 0%; clearance (Canis familiaris [3]): 50 mL/min/kg; t1/2 (Canis familiaris [4]): 1.2 h; pKi [5]: < 4.68
NC[C@H]1CC[C@H](C(=O)N[C@@H](Cc2ccccc2)c2nc(-c3ccc4c(N)n[nH]c4c3)c(Cl)[nH]2)CC1	–	0.32	–
COC(=O)Nc1ccc(-c2c[nH]c([C@H](Cc3ccccc3)NC(=O)/C=C/c3cc(Cl)ccc3-n3cnnn3)n2)cc1	–	8.6	AUC [6]: 0.03 µM·h; bioavailability [7]: 10%; clearance (Canis familiaris [8]): 21 mL/min/kg
COC(=O)Nc1ccc(-c2cncc([C@H](Cc3ccccc3)NC(=O)[C@H]3CC[C@H](CN)CC3)c2)cc1	8.08	1.3	–
COC(=O)Nc1ccc(-c2cccc([C@H](Cc3ccccc3)NC(=O)[C@H]3CC[C@H](CN)CC3)c2)cc1	7.77	13	–
NC[C@H]1CC[C@H](C(=O)N[C@@H](Cc2ccccc2)c2cc(-c3ccc4[nH]nc(O)c4c3)ccn2)CC1	8.43	0.4	pKi (Plasminogen): < 4.66; pKi [9]: < 4.85; pKi [10]: < 4.52; pKi (Plasma kallikrein): 6.26; pKi (Prothrombin): < 4.90; pKi [5]: < 4.68; Ki (Trypsin): 999 nM; pKi (Coagulation factor IX): < 4.46; pKi (Coagulation factor X): < 5.05; pKi (Coagulation factor VII): < 4.82; pKi [11]: < 4.66
COC(=O)Nc1ccc(-c2cc([C@H](Cc3ccccc3)NC(=O)[C@H]3CC[C@H](CN)CC3)ccn2)cc1	8.10	0.9	–
NC[C@H]1CC[C@H](C(=O)N[C@@H](Cc2ccccc2)c2cc(-c3ccc4c(N)noc4c3)ccn2)CC1	8.42	0.6	–
NC[C@H]1CC[C@H](C(=O)N[C@H](Cc2ccccc2)c2cc(-c3ccc4c(N)noc4c3)ccn2)CC1	8.50	–	–
COC(=O)Nc1ccc(-c2cc([C@H](Cc3ccccc3)NC(=O)/C=C/c3cc(Cl)ccc3-n3cnnn3)ncn2)cc1	8.17	21	Vd [12]: 4 L/kg; AUC [6]: 0.23 µM·h; bioavailability [7]: 28%; clearance [13]: 0.122 mL/min/kg; half-life [14]: 6.8 h
COC(=O)Nc1ccc(-c2cc([C@H](Cc3ccccc3)NC(=O)/C=C/c3cc(Cl)ccc3-n3cnnn3)[nH]c(=O)c2)cc1	8.62	2.8	Vdss (Canis familiaris [15]): 1.6 L/kg; bioavailability [7]: 0%; clearance (Canis familiaris [8]): 30 mL/min/kg; t1/2 (Canis familiaris [16]): 1.5 h
NC[C@H]1CC[C@H](C(=O)NC(Cc2ccccc2)c2cc(-c3ccc4[nH]nc(O)c4c3)ccn2)CC1 (mixture of isomers)	8.12	0.5	–
NC[C@H]1CC[C@H](C(=O)NC(Cc2ccccc2)c2cc(-c3ccc4c(N)noc4c3)ccn2)CC1 (mixture of isomers)	8.04	–	–
NC[C@H]1CC[C@H](C(=O)NC(Cc2ccccc2)c2cc(-c3cccc(C(=O)O)c3)ccn2)CC1 (mixture of isomers)	6.69	–	–
COc1n[nH]c2ccc(-c3ccnc(C(Cc4ccccc4)NC(=O)[C@H]4CC[C@H](CN)CC4)c3)cc12 (mixture of isomers)	7.06	>40	–
NC[C@H]1CC[C@H](C(=O)NC(Cc2ccccc2)c2cc(-c3ccc4[nH]nc(N)c4c3)ccn2)CC1 (mixture of isomers)	7.28	26	–
NC[C@H]1CC[C@H](C(=O)NC(Cc2ccccc2)c2cc(-c3ccc4[nH]ncc4c3)ccn2)CC1 (mixture of isomers)	7.21	–	–
NC[C@H]1CC[C@H](C(=O)NC(Cc2ccccc2)c2cc(-c3ccc(N)nc3)ccn2)CC1 (mixture of isomers)	7.62	–	–
NC[C@H]1CC[C@H](C(=O)NC(Cc2ccccc2)c2cc(-c3ccc4c(N)nccc4c3)ccn2)CC1 (mixture of isomers)	6.84	–	–
NC[C@H]1CC[C@H](C(=O)NC(Cc2ccccc2)c2cc(-c3ccc4c(N)ncnc4c3)ccn2)CC1 (mixture of isomers)	8.00	2.8	–
NC[C@H]1CC[C@H](C(=O)NC(Cc2ccccc2)c2cc(-c3ccc(N)c(C(=O)O)c3)ccn2)CC1 (mixture of isomers)	8.28	0.8	–
COC(=O)Nc1ccc(-c2ccnc(C(Cc3ccccc3)NC(=O)[C@H]3CC[C@H](CN)CC3)c2)cc1 (mixture of isomers)	7.92	3.7	–
NC[C@H]1CC[C@H](C(=O)NC(Cc2ccccc2)c2cc(-c3ccc4c(O)n[nH]c4c3)ccn2)CC1 (mixture of isomers)	7.01	–	–
NC[C@H]1CC[C@H](C(=O)NC(Cc2ccccc2)c2cc(-c3ccc4cn[nH]c4c3)ccn2)CC1 (mixture of isomers)	7.06	>40	–
Cn1[nH]c2ccc(-c3ccnc(C(Cc4ccccc4)NC(=O)[C@H]4CC[C@H](CN)CC4)c3)cc2c1=O (mixture of isomers)	6.96	–	–
NC[C@H]1CC[C@H](C(=O)NC(Cc2ccccc2)c2cc(-c3ccc(N)cc3)ccn2)CC1 (mixture of isomers)	7.25	35	–
